Shown are actives, neighbours in structure and some others; about 1.8% of the full set was active somewhere.
SUMO1 PPI mod – alters human SUMO1 binding to SIM partners | P63165 | inhibition, % at 20 µM | 0.33% of 360,000 active | SUMO1 binding to a labelled peptide, TR-FRET, 1 h | AID 602429; in the data active means inhibition above about 37%
LMPTP block – blocks human LMPTP phosphatase; recombinant LMPTP-A, OMFP fluorogenic substrate, fluorescence intensity; inhibition, % at 20 µM; P24666; 0.22% of 360,000 active;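 active means compounds that cut the enzyme signal by at least half of the control window in the single-dose screen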;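 further: plate controls were DMSO wells with enzyme plus substrate for no effect and substrate without enzyme for full effect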
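Test system: LMPTP-A phosphatase enzyme; input: 0.625 nM LMPTP-A final; reagent: OMFP substrate, 400 µM final; compound dosing: 20 µM single dose, 3% DMSO; incubation: 50 min dark incubation at room temperature; measured by: endpoint fluorescence intensity from OMFP dephosphorylation; measure: % inhibition relative to no-enzyme and uninhibited control wells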
DNMT1 inh – inhibitors of human DNMT1 | DNMT1 molecular beacon, Hinp1I cleavage, fluorescence | P26358 | inhibition (reported as % activation of signal), % at 10 µM | 0.83% of 360,000 active; in the data active means inhibition above about 50%
Scp-1 inhibitor – inhibitors of human Scp-1 phosphatase. Q9GZU7. Recombinant Scp1, phosphopeptide, malachite green phosphate absorbance. inhibition, % at 20 µM. 0.88% of 340,000 active. AID 493091;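 active means inhibition above about 50% at 20 µM, limit read from the data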;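 further: plate controls were DMSO wells with enzyme for no effect and wells lacking enzyme for full effect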
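System: SCP-1 catalytic domain; Reagent: Phospho 17-mer peptide substrate; Doses: one concentration, 20 µM, with 1.0% DMSO; Incubation: 45 min room-temperature reaction, 5 min colour, 30 min stabiliser; Signal: Phosphate-binding colour reagent, absorbance read at 630 nm.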
STEP block – inhibitors of human striatal-enriched phosphatase STEP; recombinant STEP, OMFP fluorogenic substrate, fluorescence; inhibition, % at 20 µM; 0.25% of 360,000 active; AID 588621;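 active means inhibition at 20 µM, scaled per plate between control wells, above about 37%, limit read from the data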;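 further: 0% = DMSO with enzyme and substrate and 100% = substrate only without enzyme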
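Material: STEP (striatal-enriched tyrosine phosphatase) enzyme, cell-free | Medium: 50 mM Bis-Tris pH 6.0 with 2.5 mM DTT and 0.005% Tween 20 | Read-out: Percent inhibition scaled to no-enzyme and uninhibited-enzyme controls, plate-pattern corrected | Signal: Fluorescence read at 480 nm ex / 540 nm em | Times: 20 min reaction, room temperature, in the dark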
HKDC1 inh – blocks human hexokinase HKDC1 activity. AID 493160. recombinant HKDC1, G6PDH/diaphorase resazurin coupled fluorescence. inhibition, % at 20 µM. 0.16% of 340,000 active. Q2TB90;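 active means inhibition above about 35% when tested at 20 µM, limit read from the data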;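 further: plate controls were DMSO wells with enzyme for no effect and DMSO wells lacking enzyme for full effect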
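Material – in-house recombinant HK5 (HKDC1) enzyme · Quantity – HKDC1 at 5 µg/mL · Buffer or medium – pH 8.0 Tris buffer with 10 mM MgCl2 · Reagent – glucose with 1 mM ATP · Dosing – single 20 µM dose · Times – reaction time 90 min, room temperature, protected from light · Technique – resorufin fluorescence at 613 nm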
Scp1 confirm – confirmation of human Scp-1 phosphatase inhibitors. recombinant SCP-1 catalytic domain, phosphate release, malachite green absorbance. shares compounds with Scp-1 inhibitor. inhibition, % at 20 µM. 61% of 2,500 active;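 further: plate controls were DMSO with enzyme for no effect and buffer wells lacking enzyme for full effect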
Scp-1 MG ctr – counter-screen for Scp-1 inhibitors: colorimetric interference; 2,500 tested, under 10 active; Colorimetric interference counterscreen, malachite green absorbance 630 nm; apparent inhibition (interference), % at 20 µM; shares compounds with Scp-1 inhibitor; AID 540313;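 further: compounds added after enzyme reaction finished so only phosphate colour detection is probed; plate controls were DMSO wells with completed Scp-1 reaction for no effect and substrate wells lacking enzyme for full effect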
Scp1 DSF – Scp-1 (human) binding by thermal shift | thermal shift relative to vanadate control, % at 40 µM | AID 540329 | Recombinant SCP1, Sypro Orange thermal shift Tm | shares compounds with Scp-1 inhibitor | 25% of 1,500 active;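 active means substances whose mean melting-temperature shift, as a percentage of the reference inhibitor's shift, reaches about 5.3%, limit read from the data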;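 further: 0% = Tm of DMSO wells and 100% = Tm with sodium orthovanadate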
HKDC1 act conf2 – confirmation of human HKDC1 activators; shares compounds with HKDC1 inh; recombinant HKDC1, G6PDH/diaphorase resazurin fluorescence; stronger effect = lower value; inhibition, % at 20 µM; 14% of 740 active; AID 504708;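 active means inhibition at or below a set negative limit, negative inhibition meaning the enzyme was activated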
DNMT1 inh conf – confirmation of human DNMT1 inhibitors | shares compounds with DNMT1 inh | 8% of 2,300 active | inhibition, % at 10 µM | DNMT1 molecular beacon HinP1I cleavage, fluorescence;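 active means average inhibition of at least 30% in the single-concentration confirmation test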
DNMT1 interf – shows spectral interference in the DNMT1 beacon assay | shares compounds with DNMT1 inh | DNMT1 molecular beacon spectral interference counterscreen, fluorescence 485/520 | activation (fluorescence interference), % at 10 µM | 1% of 2,300 active;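 active means activation of at least 30% at 10 µM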;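 further: DNMT1 catalytic domain with a HinP1I cleavage step and a FAM/dabcyl DNA beacon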
STEP inh conf – confirmation of human STEP phosphatase inhibitors. shares compounds with STEP block. recombinant STEP, OMFP fluorogenic substrate, fluorescence. inhibition, % at 20 µM. 32% of 520 active; call rule not given here;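 further: 0% = enzyme with substrate plus DMSO and 100% = substrate without enzyme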
An asterisk follows results filed as active.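 How the source made its calls, unless noted: active means inhibition of at least 30% at 20 µM; inactive means the rest.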

CCOc1ccccc1NC(=O)C(OC(=O)C1CC1)c1ccccc1 (centres undefined) was read as SUMO1 PPI mod 2, LMPTP block 5, DNMT1 inh 3, Scp-1 inhibitor -5, STEP block 0 and HKDC1 inh -4.
`N=c1c2ccccc2nnn1-c1ccc(C(F)(F)F)cc1` gave SUMO1 PPI mod -6, LMPTP block 68*, DNMT1 inh 24, Scp-1 inhibitor 73*, STEP block 94*, HKDC1 inh -2, Scp1 confirm 62*, Scp-1 MG ctr -11, Scp1 DSF -5 and STEP inh conf 17.
Cn1nc(C2CC2)cc1NC(=O)C1(C)CCN1C(=O)CC(c1ccccc1)c1ccccc1 (centres undefined) was read as SUMO1 PPI mod 2, LMPTP block 0, DNMT1 inh -4 and STEP block 2.
Screening O=C(/C=C/c1ccccc1Cl)Nc1ccc2c(c1)C(=O)NC2=O returned SUMO1 PPI mod 37, LMPTP block 71*, DNMT1 inh 65*, Scp-1 inhibitor 101*, STEP block 95*, HKDC1 inh 2, Scp1 confirm 85*, Scp-1 MG ctr -11, Scp1 DSF 6.8*, DNMT1 inh conf 6, DNMT1 interf 3 and STEP inh conf 19.
For Cc1c(CCC(=O)O)c(=O)oc2c(C)c(OCc3cc4c(cc3Cl)OCO4)ccc12 the results were SUMO1 PPI mod 81*, LMPTP block 77*, DNMT1 inh 2, Scp-1 inhibitor 59*, STEP block 94*, HKDC1 inh 6, Scp1 confirm 39*, Scp-1 MG ctr -21, Scp1 DSF -36 and STEP inh conf 51*.
`CCN1/C(=C\C=C(C(C)=O)C(C)=O)Sc2ccccc21` gave SUMO1 PPI mod -54, LMPTP block 14, DNMT1 inh 11, Scp-1 inhibitor -7, STEP block 1 and HKDC1 inh 0.
For Cc1c(CC(=O)O)c(=O)oc2c(C)c(OCc3ccccc3Br)ccc12 the results were SUMO1 PPI mod 25, LMPTP block 49, DNMT1 inh 2, Scp-1 inhibitor 91*, STEP block 98*, HKDC1 inh 13, Scp1 confirm 62*, Scp-1 MG ctr -14, Scp1 DSF -62 and STEP inh conf 65*.
O=C(N/N=C/c1ccccc1Cl)c1nc2ccc([N+](=O)[O-])cc2c(=O)[nH]1 was read as SUMO1 PPI mod 3, LMPTP block 40, DNMT1 inh 0, Scp-1 inhibitor 70*, STEP block 54*, HKDC1 inh 6, Scp1 confirm 32*, Scp-1 MG ctr -18, Scp1 DSF 7.5* and STEP inh conf 8.

From PubChem
